The species named for experiment [1] is Cricetulus griseus. The experiment can be described thus: Hypersensitivity factor was defined as the ratio of IC50(AA8) to IC50(UV4). It counts as functional.
Experiment [2] can be described thus: Growth inhibition of aerobic chinese hamster ovary fibroblast UV4 cells using an exposure time of 18 hours. As to conditions: Cricetulus griseus, UV4, 18 h. Format: functional, cell-based. The essentials: (§1)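 Log-phase CHO monolayers in 96-well trays seeded at 200 (AA8; text prints "A48") or 300 (UV4) cells/well in Alpha MEM + 10% FCS, grown 24 h, then exposed aerobically 18 h to five 2-fold serial dilutions in duplicate.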

Experiment [3] is described as follows: Growth inhibition of aerobic chinese hamster ovary fibroblast AA8 cell line using an exposure time of 18 hours. It counts as functional, cell-based. Conditions: Cricetulus griseus, CHO-AA8, 18 h. The essentials:
as §1

The nature of experiment [4]: Hypoxic selectivity was measured as product of concentration and exposure time needed to reduce cell survival to 10% of control using UV4 cells at 10e6 /mL in the clonogenic assay. Format: functional, Cricetulus griseus. A digest of the protocol:
(§2)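 Magnetically stirred 10-mL suspensions of late-log UV4 cells (10^6/mL), gassed continuously with 5% CO2 in air or N2. Cells and drug in medium pre-equilibrated 60 min under that gas before mixing. Samples removed periodically up to 8 h for clonogenic survival. CT10 = concentration (μM) × time (h) for 10% survival; ratio = CT10(air)/CT10(N2), using concentrations giving similar kill rates.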

Experiment [5] can be described thus: CT10 ratio defined as ratio of CT10 (air) to that of CT10 (nitrogen)). It counts as functional. The essentials:
as §2

Consider 19 compounds from ChEMBL document CHEMBL1125539 (J Med Chem, 1992).

For orientation: IC50 means the concentration needed to halve the response being measured. High values mean weaker potency, low ones greater potency. Turning to `O=C(c1cc(N(CCO)CCO)c([N+](=O)[O-])cc1[N+](=O)[O-])N1CCOCC1`, the HF in experiment [1] was 1.1. The figures for the IC50 in experiment [2] and in experiment [3] were 2600 µM and 2950 µM, respectively.
On the same counts, the results for `O=C(c1cc(N(CCO)CCO)ccc1[N+](=O)[O-])N1CCOCC1` are 1, 9200 µM and 11200 µM.
With `CN(C)CCNC(=O)c1cc(N(CCO)CCO)c([N+](=O)[O-])cc1[N+](=O)[O-]`, the HF in experiment [1] stood at 1.4. In addition, the IC50 in experiment [2] stood at 3100 µM; in experiment [3], 4110 µM.
As to `O=[N+]([O-])c1ccc(N(CCO)CCO)cc1`, the HF in experiment [1] is 1.1. For the same compound, the IC50 is 2950 µM in experiment [2] and 3200 µM in experiment [3].
Take `O=[N+]([O-])c1ccc(N(CCO)CCO)c([N+](=O)[O-])c1`: in experiment [1], the HF amounted to 0.9. The IC50 turned out to be 280 µM in experiment [2] and 295 µM in experiment [3].
For the compound `NC(=O)c1cc(N(CCO)CCO)c([N+](=O)[O-])cc1[N+](=O)[O-]`, the CT10 in experiment [4] is greater than 35000 µM·h. Moreover, the HF in experiment [1] is 1.1. The results for the IC50 in experiment [2] and in experiment [3] were 5900 µM and 6200 µM, respectively.
Consider `O=C(c1cc(N(CCCl)CCCl)c([N+](=O)[O-])cc1[N+](=O)[O-])N1CCOCC1`, for which the CT10 in experiment [4] worked out at 156 µM·h. Also, the HF in experiment [1] was determined as 23. The IC50 in experiment [2] came to 12 µM; in experiment [3] it was 260 µM. The CT10 ratio in experiment [5] amounted to 1.3 air/N2.
As for `O=C(c1cc([N+](=O)[O-])ccc1N(CCO)CCO)N1CCOCC1`, in experiment [1], the HF worked out at 1.3. The figures for the IC50 in experiment [2] and in experiment [3] were 8400 µM and 10400 µM, respectively.
`O=C(c1cc([N+](=O)[O-])ccc1N(CCCl)CCCl)N1CCOCC1` yielded a CT10 in experiment [4] of 2325 µM·h. Moreover, in experiment [1], the HF was greater than 7. Besides, the IC50 was 68 µM in experiment [2] and greater than 500 µM in experiment [3]. Further, in experiment [5], the CT10 ratio stood at 1.15 air/N2.
Regarding `NC(=O)c1cc(N2CC2)c([N+](=O)[O-])cc1[N+](=O)[O-]` [TRETAZICAR], in experiment [1], the HF is 50. Further, the IC50 in experiment [2] is 11.7 µM; in experiment [3] it was 560 µM. The CT10 ratio in experiment [5] worked out at 3.6 air/N2.
`CN(C)CCNC(=O)c1cc(N(CCCl)CCCl)ccc1[N+](=O)[O-]` showed a CT10 in experiment [4] of 465 µM·h. In addition, in experiment [1], the HF turned out to be 12. For the same compound, the concentration for half-maximal inhibition (IC50) in experiment [2] is 72 µM; in experiment [3] it was 1140 µM. In addition, in experiment [5], the CT10 ratio turned out to be 2.3 air/N2.
With `O=C(c1cc(N2CC2)c([N+](=O)[O-])cc1[N+](=O)[O-])N1CCOCC1`, in experiment [4], the CT10 stood at 50 µM·h. Besides, the HF in experiment [1] stood at 330. Also, the values for the IC50 in experiment [2] and in experiment [3] were 2.7 µM and 690 µM, respectively. Also, the CT10 ratio in experiment [5] turned out to be 1.7 air/N2.
Take `CN(C)CCNC(=O)c1cc(N(CCCl)CCCl)c([N+](=O)[O-])cc1[N+](=O)[O-]`: the CT10 in experiment [4] was 1080 µM·h. The HF in experiment [1] amounted to 4.2. The IC50 came to 68 µM in experiment [2] and 260 µM in experiment [3]. Further, in experiment [5], the CT10 ratio was found to be 70 air/N2.
In experiment [4], `O=C(c1cc(N(CCCl)CCCl)ccc1[N+](=O)[O-])N1CCOCC1` had a CT10 of 450 µM·h. Also, in experiment [1], the HF came out at 19. The values for the IC50 in experiment [2] and in experiment [3] were 15 µM and 243 µM, respectively. Moreover, the CT10 ratio in experiment [5] was 1 air/N2.
As for `CN(C)CCNC(=O)c1cccc(N(CCCl)CCCl)c1`, the HF in experiment [1] stood at 44. Besides, the IC50 in experiment [2] turned out to be 0.27 µM; in experiment [3], 11 µM.
Turning to `NC(=O)c1cc(N(CCCl)CCCl)c([N+](=O)[O-])cc1[N+](=O)[O-]`, in experiment [4], the CT10 stood at 2700 µM·h. The HF in experiment [1] worked out at 6.8. The IC50 in experiment [2] amounted to 108 µM; in experiment [3], 470 µM. Also, the CT10 ratio in experiment [5] amounted to 60 air/N2.
Regarding `CN(C)CCNC(=O)c1cc([N+](=O)[O-])ccc1N(CCCl)CCCl`, in experiment [4], the CT10 stood at 78 µM·h. In addition, in experiment [1], the HF is 40. The half-inhibitory concentration (IC50) was determined as 5.7 µM in experiment [2] and 208 µM in experiment [3]. The CT10 ratio in experiment [5] turned out to be 1.5 air/N2.
For `CN(C)CCNC(=O)c1cc([N+](=O)[O-])ccc1N(CCO)CCO`, the HF in experiment [1] was 1.1. In addition, the IC50 in experiment [2] was 4000 µM; in experiment [3], 6700 µM.
In the case of `CN(C)CCNC(=O)c1cc(N(CCO)CCO)ccc1[N+](=O)[O-]`, the CT10 in experiment [4] was found to be 11300 µM·h. The HF in experiment [1] worked out at 1.6. Also, the values for the IC50 in experiment [2] and in experiment [3] were 8000 µM and 13200 µM, respectively. In experiment [5], the CT10 ratio worked out at 0.95 air/N2.
